Measurements: ChEMBL document CHEMBL1153560, “In vitro activities of doripenem and six comparator drugs against 423 aerobic and anaerobic bacterial isolates from infected diabetic foot wounds” (2008)
≈ marks a conversion by molar mass, not a printed value.

Legend:
Assay type in all cases: functional
[1] = test system: Streptococcus dysgalactiae subsp. equisimilis; test: Antibacterial activity against Streptococcus dysgalactiae subsp. equisimilis isolated from patient with diabetic foot infection assessed as percent resistant isolates after 18 to 24 hrs by broth microdilution method
Method in brief: (§1)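 Streptococci subcultured on Trypticase soy blood agar and tested by broth microdilution in cation-adjusted Mueller-Hinton broth with lysed horse blood. In-house twofold dilution trays stored at −70°C. About 5 × 10^5 CFU/ml final inoculum from overnight colonies. Read after 18 to 24 h at 37°C.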

Corynebacterium simulans [2] = test: Antibacterial activity against Corynebacterium simulans isolated from patient with diabetic foot infection after 48 hrs by broth microdilution method
Method in brief: (§2)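 Isolates were subcultured on Trypticase soy blood agar. Broth microdilution used cation-adjusted Mueller-Hinton broth with lysed horse blood, in-house trays of twofold drug dilutions stored at −70°C. Colonies from overnight growth gave a final inoculum of about 5 × 10^5 CFU/ml. Trays were read after 18 to 24 h at 37°C, up to 48 h for some strains.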

[3] = test system: Corynebacterium urealyticum; test: Antibacterial activity against Corynebacterium urealyticum isolated from patient with diabetic foot infection after 48 hrs by broth microdilution method; method in brief: as §2
[4] = test system: Staphylococcus epidermidis; test: Antibacterial activity against Staphylococcus epidermidis isolated from patient with diabetic foot infection after 18 to 24 hrs by broth microdilution method
Method in brief: (§3)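 Isolates were subcultured on Trypticase soy blood agar and tested by broth microdilution in cation-adjusted Mueller-Hinton broth. In-house trays of twofold drug dilutions were stored at −70°C. Overnight colonies gave a final inoculum of about 5 × 10^5 CFU/ml. Plates were read after 18 to 24 h at 37°C.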

Streptococcus agalactiae = test: Antibacterial activity against Streptococcus agalactiae isolated from patient with diabetic foot infection assessed as percent resistant isolates after 18 to 24 hrs by broth microdilution method; method in brief: as §1
Staphylococcus aureus [5] = test: Antibacterial activity against methicillin-sensitive Staphylococcus aureus isolated from patient with diabetic foot infection after 18 to 24 hrs by broth microdilution method
Method in brief: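 Subcultured on Trypticase soy blood agar, then broth microdilution in cation-adjusted Mueller-Hinton broth. Trays were made in-house with serial twofold drug dilutions and stored at −70°C. Inoculum was colonies from overnight growth, final approximately 5 × 10^5 CFU/ml. MIC was read after 18 to 24 h at 37°C. QC strains: S. aureus ATCC 29213 and E. coli ATCC 25922.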

Corynebacterium simulans [6] = test: Antibacterial activity against Corynebacterium simulans isolated from patient with diabetic foot infection assessed as percent resistant isolates after 48 hrs by broth microdilution method
Method in brief: (§4)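 Isolates subcultured on Trypticase soy blood agar. Broth microdilution in cation-adjusted Mueller-Hinton broth with lysed horse blood, using in-house twofold dilution trays stored at −70°C. Inoculum from overnight colonies at about 5 × 10^5 CFU/ml final. Read after 18 to 24 h at 37°C, up to 48 h for some Corynebacterium strains.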

[7] = test system: Corynebacterium minutissimum; test: Antibacterial activity against Corynebacterium minutissimum isolated from patient with diabetic foot infection after 48 hrs by broth microdilution method; method in brief: as §2
[8] = test system: Corynebacterium amycolatum; test: Antibacterial activity against Corynebacterium amycolatum isolated from patient with diabetic foot infection after 48 hrs by broth microdilution method; method in brief: as §2
[9] = test system: Corynebacterium aurimucosum; test: Antibacterial activity against Corynebacterium aurimucosum isolated from patient with diabetic foot infection after 48 hrs by broth microdilution method; method in brief: as §2
[10] = test system: Streptococcus dysgalactiae subsp. equisimilis; test: Antibacterial activity against Streptococcus dysgalactiae subsp. equisimilis isolated from patient with diabetic foot infection after 18 to 24 hrs by broth microdilution method
Method in brief: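 Streptococcal isolates were subcultured on Trypticase soy blood agar. Broth microdilution used cation-adjusted Mueller-Hinton broth with lysed horse blood, in in-house trays of serial twofold drug dilutions stored at −70°C. Overnight colonies were suspended to a final inoculum of approximately 5 × 10^5 CFU/ml. MIC was read after 18 to 24 h incubation at 37°C.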

Staphylococcus aureus [11] = test: Antibacterial activity against methicillin-resistant Staphylococcus aureus isolated from patient with diabetic foot infection assessed as percent resistant isolates after 18 to 24 hrs by broth microdilution method
Method in brief: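 Isolates grown on Trypticase soy blood agar, then tested by broth microdilution in unsupplemented cation-adjusted Mueller-Hinton broth. In-house trays held serial twofold drug dilutions and were stored at −70°C. Overnight colonies were suspended to a final inoculum near 5 × 10^5 CFU/ml, and trays read after 18–24 h at 37°C. QC strains: S. aureus ATCC 29213, E. coli ATCC 25922.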

[12] = test system: Staphylococcus epidermidis; test: Antibacterial activity against Staphylococcus epidermidis isolated from patient with diabetic foot infection assessed as percent resistant isolates after 18 to 24 hrs by broth microdilution method
Method in brief: (§5)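 Aerobes subcultured on Trypticase soy blood agar, then broth microdilution in cation-adjusted Mueller-Hinton broth. Trays prepared in-house with twofold dilutions and stored at −70°C. Overnight colonies suspended to about 5 × 10^5 CFU/ml final. Read after 18 to 24 h at 37°C. QC strains included S. aureus ATCC 29213 and E. coli ATCC 25922.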

[13] = test system: Corynebacterium minutissimum; test: Antibacterial activity against Corynebacterium minutissimum isolated from patient with diabetic foot infection assessed as percent resistant isolates after 48 hrs by broth microdilution method; method in brief: as §4
Streptococcus pyogenes = test: Antibacterial activity against Streptococcus pyogenes isolated from patient with diabetic foot infection assessed as percent resistant isolates after 18 to 24 hrs by broth microdilution method
Method in brief: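 Isolates subcultured on Trypticase soy blood agar. MICs by broth microdilution in cation-adjusted Mueller-Hinton broth with lysed horse blood, in in-house trays of serial twofold drug dilutions stored at −70°C. Colonies from overnight growth were suspended to a final inoculum of about 5 × 10^5 CFU/ml. Read after 18–24 h at 37°C.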

[14] = test system: Corynebacterium amycolatum; test: Antibacterial activity against Corynebacterium amycolatum isolated from patient with diabetic foot infection assessed as percent resistant isolates after 48 hrs by broth microdilution method; method in brief: as §4
[15] = test system: Corynebacterium aurimucosum; test: Antibacterial activity against Corynebacterium aurimucosum isolated from patient with diabetic foot infection assessed as percent resistant isolates after 48 hrs by broth microdilution method; method in brief: as §4
Providencia rettgeri [16] = test: Antibacterial activity against Proteus rettgeri isolated from patient with diabetic foot infection assessed as percent resistant isolates after 18 to 24 hrs by broth microdilution method; method in brief: as §5
Enterobacter cloacae = test: Antibacterial activity against Enterobacter cloacae isolated from patient with diabetic foot infection assessed as percent resistant isolates after 18 to 24 hrs by broth microdilution method; method in brief: as §5
Pseudomonas aeruginosa [17] = test: Antibacterial activity against Pseudomonas aeruginosa isolated from patient with diabetic foot infection after 18 to 24 hrs by broth microdilution method; method in brief: as §3
Proteus vulgaris = test: Antibacterial activity against Proteus vulgaris isolated from patient with diabetic foot infection after 18 to 24 hrs by broth microdilution method; method in brief: as §3
Pseudomonas aeruginosa [18] = test: Antibacterial activity against Pseudomonas aeruginosa isolated from patient with diabetic foot infection assessed as percent resistant isolates after 18 to 24 hrs by broth microdilution method; method in brief: as §5
Klebsiella pneumoniae = test: Antibacterial activity against Klebsiella pneumoniae isolated from patient with diabetic foot infection assessed as percent resistant isolates after 18 to 24 hrs by broth microdilution method; method in brief: as §5
Providencia rettgeri [19] = test: Antibacterial activity against Proteus rettgeri isolated from patient with diabetic foot infection after 18 to 24 hrs by broth microdilution method; method in brief: as §3

SMILES	Activity [1]	MIC50 (Corynebacterium simulans [2])	MIC90 (Corynebacterium simulans [2])	MIC50 [3]	MIC90 [3]	MIC50 [4]	MIC90 [4]	Activity (Streptococcus agalactiae)	MIC50 (Staphylococcus aureus [5])	MIC90 (Staphylococcus aureus [5])	MIC50 [7]	MIC90 [7]	MIC50 [8]	MIC90 [8]	MIC50 [9]	MIC90 [9]	MIC50 [10]	MIC90 [10]	Activity (Staphylococcus aureus [11])	Activity [12]	also measured
CCC[C@@H]1C[C@@H](C(=O)N[C@@H]([C@H]2O[C@H](SC)[C@H](O)[C@@H](O)[C@H]2O)[C@H](C)Cl)N(C)C1 [CLINDAMYCIN]	13%	2 µg/mL (≈ 4.71 µM)	> 64 µg/mL	> 64 µg/mL	> 64 µg/mL	0.25 µg/mL (≈ 0.588 µM)	> 64 µg/mL	33%	0.125 µg/mL (≈ 0.294 µM)	0.25 µg/mL (≈ 0.588 µM)	> 64 µg/mL	> 64 µg/mL	> 64 µg/mL	> 64 µg/mL	> 64 µg/mL	> 64 µg/mL	0.125 µg/mL (≈ 0.294 µM)	> 64 µg/mL	39%	33%	Activity (Corynebacterium simulans [6]): 78%; Activity [13]: 100%; Activity (Streptococcus pyogenes): 13%; Activity [14]: 100%; Activity [15]: 100%
C[C@@H](O)[C@H]1C(=O)N2C(C(=O)O)=C(S[C@@H]3CN[C@H](CNS(N)(=O)=O)C3)[C@H](C)[C@H]12 [DORIPENEM]	0%	0.125 µg/mL (≈ 0.297 µM)	0.25 µg/mL (≈ 0.595 µM)	1 µg/mL (≈ 2.38 µM)	8 µg/mL (≈ 19 µM)	0.25 µg/mL (≈ 0.595 µM)	2 µg/mL (≈ 4.76 µM)	0%	0.03 µg/mL (≈ 0.0713 µM)	0.03 µg/mL (≈ 0.0713 µM)	1 µg/mL (≈ 2.38 µM)	8 µg/mL (≈ 19 µM)	1 µg/mL (≈ 2.38 µM)	8 µg/mL (≈ 19 µM)	1 µg/mL (≈ 2.38 µM)	8 µg/mL (≈ 19 µM)	≤ 0.015 µg/mL	≤ 0.015 µg/mL	100%	67%	Activity (Providencia rettgeri [16]): 0%; Activity (Enterobacter cloacae): 0%; MIC50 (Pseudomonas aeruginosa [17]): 0.25 µg/mL (≈ 0.595 µM); MIC90 (Pseudomonas aeruginosa [17]): 2 µg/mL (≈ 4.76 µM); MIC50 (Proteus vulgaris): 0.125 µg/mL (≈ 0.297 µM); MIC90 (Proteus vulgaris): 0.25 µg/mL (≈ 0.595 µM); Activity (Pseudomonas aeruginosa [18]): 7%; Activity (Klebsiella pneumoniae): 0%; Activity (Streptococcus pyogenes): 0%; MIC50 (Providencia rettgeri [19]): 0.125 µg/mL (≈ 0.297 µM); MIC90 (Providencia rettgeri [19]): 0.25 µg/mL (≈ 0.595 µM)
